In ChEMBL document CHEMBL2331331 (J Med Chem, 2013):
Calls of active or inactive are those of the source. The calls are words filed in the database; no cut-off is given here.

What was measured:
[1] = molecular target: Tyrosine-protein kinase SYK (Homo sapiens, UniProt P43405); test: Inhibition of SYK (unknown origin)
MV4-11 [2] = test: Induction of apoptosis in human MV4-11 cells assessed as late apoptotic cells at 0.003 uM after 24 hrs by annexin V-FITC/propidium iodide staining-based FACS flow cytometric analysis (reference value: 4.28%); format: functional
MV4-11 [3] = test: Induction of apoptosis in human MV4-11 cells assessed as late apoptotic cells at 0.1 uM after 24 hrs by annexin V-FITC/propidium iodide staining-based FACS flow cytometric analysis (reference value: 4.28%); format: functional
MV4-11 [4] = test: Induction of apoptosis in human MV4-11 cells assessed as early apoptotic cells at 0.003 uM after 24 hrs by annexin V-FITC/propidium iodide staining-based FACS flow cytometric analysis (reference value: 1.61%); format: functional
Myotonin-protein kinase = Myotonin-protein kinase (Homo sapiens, UniProt Q09013); test: Inhibition of DMPK (unknown origin)
MV4-11 [5] = test: Antitumor activity against FLT3-ITD-positive human MV4-11 cells xenografted in NOD-SCID mouse assessed as tumor regression at 10 mg/kg/day, po administered 18 days measured every 3 days for 18 days; format: functional, organism-based
Procedure, shortened: (§1)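 NOD-SCID mice (5–6 weeks) implanted sc with 1 × 10⁸/mL MV4-11 cells (100 μL) in serum-free medium. Grouped at 300–500 mm³, six per group, then dosed orally once daily for 18 days. Vehicle was 12.5% castor oil, 12.5% ethanol, 75% water. Tumor volume = long × short²/2, measured every 3 d.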

MV4-11 [6] = test: Antitumor activity against FLT3-ITD-positive human MV4-11 cells xenografted in NOD-SCID mouse assessed as tumor growth inhibition at 3 mg/kg/day, po administered 18 days measured every 3 days for 18 days; format: functional, organism-based; procedure, shortened: as §1
[7] = molecular target: T1, Receptor-type tyrosine-protein kinase FLT3 (Homo sapiens, UniProt P36888); test: Inhibition of FLT3 in human MV4-11 cells assessed as inhibition of STAT5 phosphorylation after 20 hrs by Western blotting analysis; format: cell-based
T1 sequence (P36888 whole entry): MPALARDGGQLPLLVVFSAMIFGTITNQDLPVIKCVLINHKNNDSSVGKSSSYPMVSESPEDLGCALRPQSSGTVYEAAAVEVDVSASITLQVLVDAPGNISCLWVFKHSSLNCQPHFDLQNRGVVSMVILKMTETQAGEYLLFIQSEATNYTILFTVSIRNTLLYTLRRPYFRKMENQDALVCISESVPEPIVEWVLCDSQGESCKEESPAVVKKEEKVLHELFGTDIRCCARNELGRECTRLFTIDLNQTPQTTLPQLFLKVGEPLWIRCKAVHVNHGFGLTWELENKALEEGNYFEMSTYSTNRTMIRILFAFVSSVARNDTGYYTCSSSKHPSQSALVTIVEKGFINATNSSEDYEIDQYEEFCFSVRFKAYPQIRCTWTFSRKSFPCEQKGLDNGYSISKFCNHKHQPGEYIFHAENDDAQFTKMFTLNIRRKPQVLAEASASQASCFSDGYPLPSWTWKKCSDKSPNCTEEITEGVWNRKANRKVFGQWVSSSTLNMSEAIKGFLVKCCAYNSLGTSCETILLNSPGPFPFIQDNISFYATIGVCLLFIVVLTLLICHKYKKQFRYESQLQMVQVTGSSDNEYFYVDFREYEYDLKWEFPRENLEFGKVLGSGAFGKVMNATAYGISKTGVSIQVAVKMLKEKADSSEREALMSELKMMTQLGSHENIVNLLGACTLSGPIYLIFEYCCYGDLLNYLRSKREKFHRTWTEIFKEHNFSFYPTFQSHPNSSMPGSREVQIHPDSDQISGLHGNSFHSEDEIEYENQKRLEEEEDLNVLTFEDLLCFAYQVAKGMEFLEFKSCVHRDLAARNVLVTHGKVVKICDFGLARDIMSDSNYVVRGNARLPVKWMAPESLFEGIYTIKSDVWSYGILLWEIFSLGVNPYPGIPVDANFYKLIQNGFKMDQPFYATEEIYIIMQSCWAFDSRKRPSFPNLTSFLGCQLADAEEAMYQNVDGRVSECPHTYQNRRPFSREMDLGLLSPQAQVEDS

MV4-11 [8] = test: Induction of apoptosis in human MV4-11 cells assessed as late apoptotic cells at 0.01 uM after 24 hrs by annexin V-FITC/propidium iodide staining-based FACS flow cytometric analysis (reference value: 4.28%); format: functional
HCT-116 = test: Cytotoxicity against human HCT116 cells assessed as growth inhibition after 72 hrs by MTT assay; conditions: HCT-116, 72 h
[9] = molecular target: Serine/threonine-protein kinase/endoribonuclease IRE1 (Homo sapiens, UniProt O75460); test: Inhibition of ERN1 (unknown origin)
[10] = molecular target: Platelet-derived growth factor receptor beta (Homo sapiens, UniProt P09619); test: Inhibition of PDGFRbeta (unknown origin)
Procedure, shortened: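 Single selected panel of recombinant human protein kinases, screened in vitro. The value reported is the IC50 against each kinase.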

[11] = molecular target: T1, Receptor-type tyrosine-protein kinase FLT3; test: Inhibition of FLT3 in human MV4-11 cells assessed as inhibition of Erk1/2 phosphorylation after 20 hrs by Western blotting analysis; format: cell-based
[12] = molecular target: Serine/threonine-protein kinase PAK 2 (Homo sapiens, UniProt Q13177); test: Inhibition of PAK2 (unknown origin)
MDA-MB-468 = test: Cytotoxicity against human MDA-MB-468 cells assessed as growth inhibition after 72 hrs by MTT assay; conditions: MDA-MB-468, 72 h
TT = test: Cytotoxicity against human TT cells assessed as growth inhibition after 72 hrs by MTT assay
Mus musculus = test: Inhibition of FLT3-ITD mutant in human MV4-11 cells xenografted in NOD-SCID mouse assessed as inhibition of STAT5 phosphorylation at 10 mg/kg/day, po after 3 days by immunostaining method relative to vehicle-treated control; format: functional, organism-based
Procedure, shortened: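 Mice (NOD-SCID) bearing sc MV4-11 tumors given 10 mg/kg/d by oral gavage. Tumors removed after 2–4 days and formalin-fixed. Sections immunostained for Ki67 (proliferation) or p-STAT5, or TUNEL-stained (apoptosis). Imaged by light microscopy and compared with vehicle group.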

[13] = molecular target: Vascular endothelial growth factor receptor 2 (Danio rerio, UniProt Q5GIT4); test: (§2) Inhibition of VEGFR2 in transgenic zebrafish embryo assessed as inhibition of intersegmental vessels formation measured 33 hrs post fertilization by fluorescence microscopic analysis
Procedure, shortened: (§3)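 FLK-1:EGFP transgenic zebrafish embryos, 10 per well, exposed at 28.5 °C from 15 to 31 hpf to compound in fish water at 1.25, 2.5 or 5 μM (diluted from a 10 mmol/L DMSO stock); 0.3% DMSO as vehicle control. Embryos were imaged at 33 hpf, and ISVs above the yolk extension were scored for length. n = 11, mean ± SD, ANOVA.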

[14] = molecular target: Vascular endothelial growth factor receptor 2 (Danio rerio) (UniProt Q5GIT4); test: as §2; procedure, shortened: as §3
DU-145 = test: Cytotoxicity against human DU145 cells assessed as growth inhibition after 72 hrs by MTT assay; conditions: DU-145, 72 h
MV4-11 [15] = test: Induction of apoptosis in human MV4-11 cells assessed as late apoptotic cells at 0.001 uM after 24 hrs by annexin V-FITC/propidium iodide staining-based FACS flow cytometric analysis (reference value: 4.28%); format: functional

Sequence of Platelet-derived growth factor receptor beta (P09619 whole entry): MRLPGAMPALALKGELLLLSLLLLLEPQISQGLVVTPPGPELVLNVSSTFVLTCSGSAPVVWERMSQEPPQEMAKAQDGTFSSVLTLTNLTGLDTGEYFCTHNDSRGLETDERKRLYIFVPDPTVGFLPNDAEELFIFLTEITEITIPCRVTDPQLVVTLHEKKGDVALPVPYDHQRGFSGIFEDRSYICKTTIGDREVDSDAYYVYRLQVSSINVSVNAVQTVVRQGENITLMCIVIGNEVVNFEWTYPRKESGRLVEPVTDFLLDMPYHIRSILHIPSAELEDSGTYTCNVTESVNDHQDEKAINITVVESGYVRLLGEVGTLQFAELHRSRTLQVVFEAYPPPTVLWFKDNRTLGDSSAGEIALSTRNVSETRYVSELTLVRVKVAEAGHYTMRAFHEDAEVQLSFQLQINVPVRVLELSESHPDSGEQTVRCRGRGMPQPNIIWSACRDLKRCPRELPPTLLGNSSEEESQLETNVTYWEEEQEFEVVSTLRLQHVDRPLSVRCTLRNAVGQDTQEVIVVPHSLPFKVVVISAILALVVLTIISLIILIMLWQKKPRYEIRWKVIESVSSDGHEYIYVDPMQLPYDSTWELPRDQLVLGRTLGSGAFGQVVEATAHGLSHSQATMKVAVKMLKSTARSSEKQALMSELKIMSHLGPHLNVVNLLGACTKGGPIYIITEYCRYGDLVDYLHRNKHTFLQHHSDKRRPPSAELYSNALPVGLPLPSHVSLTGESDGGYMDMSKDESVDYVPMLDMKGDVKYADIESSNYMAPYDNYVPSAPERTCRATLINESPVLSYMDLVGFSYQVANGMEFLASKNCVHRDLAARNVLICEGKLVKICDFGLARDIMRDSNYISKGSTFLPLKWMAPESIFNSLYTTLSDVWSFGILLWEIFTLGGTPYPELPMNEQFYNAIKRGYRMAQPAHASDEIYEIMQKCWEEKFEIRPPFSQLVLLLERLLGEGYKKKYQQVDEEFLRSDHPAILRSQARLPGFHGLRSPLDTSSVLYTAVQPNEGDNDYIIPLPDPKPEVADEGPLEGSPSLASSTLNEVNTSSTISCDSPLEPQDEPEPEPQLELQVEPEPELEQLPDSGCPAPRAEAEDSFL
Sequence of Serine/threonine-protein kinase/endoribonuclease IRE1 (O75460 whole entry): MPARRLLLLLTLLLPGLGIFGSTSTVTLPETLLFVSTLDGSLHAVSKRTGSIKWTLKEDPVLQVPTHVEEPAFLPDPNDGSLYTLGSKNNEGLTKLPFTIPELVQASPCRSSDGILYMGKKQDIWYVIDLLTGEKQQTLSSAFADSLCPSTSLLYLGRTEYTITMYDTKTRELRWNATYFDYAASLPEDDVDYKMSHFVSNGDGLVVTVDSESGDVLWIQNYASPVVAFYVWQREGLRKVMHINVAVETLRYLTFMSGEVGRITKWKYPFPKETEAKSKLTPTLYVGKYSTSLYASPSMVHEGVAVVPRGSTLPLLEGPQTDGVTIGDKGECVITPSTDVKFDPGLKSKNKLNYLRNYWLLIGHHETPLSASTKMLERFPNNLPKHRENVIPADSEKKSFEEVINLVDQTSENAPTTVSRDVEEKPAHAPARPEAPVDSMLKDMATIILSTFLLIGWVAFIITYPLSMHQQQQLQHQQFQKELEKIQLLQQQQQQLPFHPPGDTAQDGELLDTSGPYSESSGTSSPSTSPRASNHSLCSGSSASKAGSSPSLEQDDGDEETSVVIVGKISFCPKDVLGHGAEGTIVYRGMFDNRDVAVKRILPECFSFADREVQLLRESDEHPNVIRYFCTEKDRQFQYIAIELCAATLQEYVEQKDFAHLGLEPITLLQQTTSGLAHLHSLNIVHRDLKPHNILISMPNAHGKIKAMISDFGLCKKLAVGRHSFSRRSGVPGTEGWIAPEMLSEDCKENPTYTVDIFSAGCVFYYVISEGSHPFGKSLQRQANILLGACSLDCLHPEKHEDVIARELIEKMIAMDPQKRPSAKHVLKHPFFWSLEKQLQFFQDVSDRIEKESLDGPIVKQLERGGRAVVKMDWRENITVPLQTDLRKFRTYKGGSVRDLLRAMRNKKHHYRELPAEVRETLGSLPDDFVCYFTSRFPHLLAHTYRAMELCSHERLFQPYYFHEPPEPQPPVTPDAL
Sequence of Myotonin-protein kinase (Q09013 whole entry): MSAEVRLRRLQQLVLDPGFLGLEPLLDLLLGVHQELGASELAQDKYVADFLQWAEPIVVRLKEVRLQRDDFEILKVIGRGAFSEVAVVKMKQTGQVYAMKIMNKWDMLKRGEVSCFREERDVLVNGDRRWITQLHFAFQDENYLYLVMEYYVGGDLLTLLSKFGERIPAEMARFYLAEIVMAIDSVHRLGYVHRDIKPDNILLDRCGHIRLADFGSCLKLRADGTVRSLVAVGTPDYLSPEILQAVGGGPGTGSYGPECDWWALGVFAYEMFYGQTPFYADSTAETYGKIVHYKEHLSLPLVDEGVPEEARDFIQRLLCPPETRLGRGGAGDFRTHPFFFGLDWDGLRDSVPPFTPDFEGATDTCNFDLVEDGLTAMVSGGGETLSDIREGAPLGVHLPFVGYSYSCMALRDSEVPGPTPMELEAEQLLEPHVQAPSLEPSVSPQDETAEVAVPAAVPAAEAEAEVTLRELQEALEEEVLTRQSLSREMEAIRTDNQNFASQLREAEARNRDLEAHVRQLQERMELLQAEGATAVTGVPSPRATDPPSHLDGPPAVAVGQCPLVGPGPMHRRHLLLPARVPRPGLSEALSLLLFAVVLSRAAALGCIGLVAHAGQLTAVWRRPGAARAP
Sequence of Vascular endothelial growth factor receptor 2 (Danio rerio) (Q5GIT4 whole entry): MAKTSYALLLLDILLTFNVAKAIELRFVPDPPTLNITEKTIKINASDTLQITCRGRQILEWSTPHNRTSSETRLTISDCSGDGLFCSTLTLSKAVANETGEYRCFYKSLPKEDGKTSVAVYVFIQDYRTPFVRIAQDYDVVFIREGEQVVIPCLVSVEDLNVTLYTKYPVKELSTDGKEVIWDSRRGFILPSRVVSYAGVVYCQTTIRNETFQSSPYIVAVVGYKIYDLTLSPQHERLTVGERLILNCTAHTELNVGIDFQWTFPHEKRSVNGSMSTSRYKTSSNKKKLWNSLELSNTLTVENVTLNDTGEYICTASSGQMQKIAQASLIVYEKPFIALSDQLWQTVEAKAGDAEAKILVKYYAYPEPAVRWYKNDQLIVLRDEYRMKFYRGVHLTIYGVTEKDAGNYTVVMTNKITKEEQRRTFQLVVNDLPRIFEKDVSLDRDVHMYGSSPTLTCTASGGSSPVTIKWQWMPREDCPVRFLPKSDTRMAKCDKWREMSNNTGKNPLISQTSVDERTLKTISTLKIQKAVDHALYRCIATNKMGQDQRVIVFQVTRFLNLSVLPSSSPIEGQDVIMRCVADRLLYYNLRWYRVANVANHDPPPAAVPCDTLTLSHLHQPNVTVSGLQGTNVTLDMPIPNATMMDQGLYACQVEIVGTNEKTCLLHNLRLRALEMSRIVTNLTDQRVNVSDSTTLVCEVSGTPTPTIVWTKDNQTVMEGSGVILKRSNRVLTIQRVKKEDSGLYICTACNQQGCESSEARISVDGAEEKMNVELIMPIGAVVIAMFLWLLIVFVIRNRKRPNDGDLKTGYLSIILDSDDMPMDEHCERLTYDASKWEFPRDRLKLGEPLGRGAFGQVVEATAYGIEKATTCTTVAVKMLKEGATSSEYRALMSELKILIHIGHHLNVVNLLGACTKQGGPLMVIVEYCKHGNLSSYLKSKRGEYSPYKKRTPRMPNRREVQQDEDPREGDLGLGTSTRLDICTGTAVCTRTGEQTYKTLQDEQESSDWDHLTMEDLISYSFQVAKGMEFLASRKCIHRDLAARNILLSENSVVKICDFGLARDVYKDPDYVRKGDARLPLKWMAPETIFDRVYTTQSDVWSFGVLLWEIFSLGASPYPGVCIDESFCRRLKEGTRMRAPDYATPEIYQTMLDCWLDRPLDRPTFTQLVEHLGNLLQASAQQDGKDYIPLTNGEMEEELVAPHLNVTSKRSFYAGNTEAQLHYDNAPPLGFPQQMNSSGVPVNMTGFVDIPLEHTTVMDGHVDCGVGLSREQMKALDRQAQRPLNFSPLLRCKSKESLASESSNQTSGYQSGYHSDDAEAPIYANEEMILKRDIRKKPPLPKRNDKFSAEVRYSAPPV
Sequence of Vascular endothelial growth factor receptor 2 (Q5GIT4 whole entry): as above
Sequence of Serine/threonine-protein kinase PAK 2 (Q13177 whole entry): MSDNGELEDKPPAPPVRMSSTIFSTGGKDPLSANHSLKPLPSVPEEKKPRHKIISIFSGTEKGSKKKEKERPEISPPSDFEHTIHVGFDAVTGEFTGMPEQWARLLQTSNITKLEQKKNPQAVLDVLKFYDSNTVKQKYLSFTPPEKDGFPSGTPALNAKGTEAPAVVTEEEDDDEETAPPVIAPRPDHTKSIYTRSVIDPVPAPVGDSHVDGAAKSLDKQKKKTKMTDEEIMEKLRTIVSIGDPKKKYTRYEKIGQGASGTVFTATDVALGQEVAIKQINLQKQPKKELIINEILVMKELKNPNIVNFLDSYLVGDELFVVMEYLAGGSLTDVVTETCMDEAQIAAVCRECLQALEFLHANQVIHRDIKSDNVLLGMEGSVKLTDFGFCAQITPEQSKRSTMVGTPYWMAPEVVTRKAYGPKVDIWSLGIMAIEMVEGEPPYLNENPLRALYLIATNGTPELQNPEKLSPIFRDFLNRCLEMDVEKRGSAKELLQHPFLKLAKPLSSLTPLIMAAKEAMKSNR

- IC50 [1]: > 10 µM
- IC50 (Myotonin-protein kinase): > 10 µM
- IC50 [7]: 0.003 µM
- IC50 [9]: > 10 µM
- IC50 [10]: 0.408 µM
- IC50 [11]: 0.001 µM
- IC50 [12]: > 10 µM
- IC50 [13]: 2.5 µM
- inhibition [14]: Dose-dependent effect
Structure (SMILES): O=C(Nc1ccc(Oc2ncnc3[nH]ncc23)cc1)Nc1ccc(Cl)c(C(F)(F)F)c1
- Activity (MV4-11 [2]): 7.11%
- Activity (MV4-11 [3]): 25.8%
- Activity (MV4-11 [4]): 5.16%
- Activity (MV4-11 [5]): Active
- TGI (MV4-11 [6]): Active
- Activity (MV4-11 [8]): 9.64%
- IC50 (HCT-116): > 10 µM
- IC50 (MDA-MB-468): 6.68 µM
- IC50 (TT): 3.42 µM
- inhibition (Mus musculus): Active
- IC50 (DU-145): > 10 µM
- Activity (MV4-11 [15]): 5.5%
